This is a sample that favours compounds with a hit; in the whole collection about 3.1% have one here.
core dimer inh: inhibitors of HCV core protein dimerization, primary screen, biochemical, TR-FRET, high-throughput; TR-FRET GST/Flag-core106 dimerization, 1536-well; 0.33% of 300,000 active; inhibition, % at 5 µM;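 active = inhibition above the mean of all tested compounds plus 3 SD, set per screening campaign, cut at about 45% in these data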
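Assay system: GST-tagged and Flag-tagged HCV core protein residues 1-106 / Times: compound-protein-antibody incubation 4 h at 22.5 °C / Signal: time-resolved FRET, ex 340 nm, em 617 and 671 nm / Evaluation: % inhibition based on acceptor/donor emission ratio / Benchmarks: wells lacking GST-core106 and wells with excess unlabelled core106 / Repeats: singlicate, one well per compound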
HCV NS3 hel inh: inhibitors of HCV NS3 helicase, primary screen, biochemical, Cy5 molecular beacon fluorescence | AID 1800, 2009 | NS3 helicase DNA unwinding | 0.56% of 290,000 active | Hepatitis C virus NS3 helicase | inhibition, % at 10.9 µM;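 active = inhibition above the mean of all tested compounds plus 3 SD, set per campaign, cut at about 35% in these data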;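 also: 0% = DMSO wells and 100% = thioflavine S control wells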
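System: HCV NS3 helicase fragment; control set: DMSO and thioflavine S; technique: Cy5 fluorescence at 0 and 60 min, beacon hairpin quenching; reagent: beacon DNA duplex substrate plus ATP; replicates: singlicate; schedule: 1 h reaction at 25 °C, ATP-initiated; medium: MOPS buffer pH 6.5 with MgCl2, DTT, Tween20, BSA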
UBC9 SUMO inh: inhibitors of in vitro SUMOylation cascade, primary screen, biochemical, HTRF, uHTS; SUMO-conjugating enzyme UBC9 (Homo sapiens), P63279; HTRF SUMOylation assay, SAE1/SAE2 + UBC9; inhibition, % at 35 µM; 0.36% of 290,000 active; in the data active = inhibition above about 50%, passing the limit was not always enough
Target sequence (P63279 whole entry, looked up): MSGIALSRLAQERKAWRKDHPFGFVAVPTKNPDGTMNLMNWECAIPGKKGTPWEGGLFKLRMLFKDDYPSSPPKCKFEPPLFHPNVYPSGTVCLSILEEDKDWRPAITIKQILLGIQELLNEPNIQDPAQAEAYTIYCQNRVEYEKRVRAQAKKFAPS
PHOSPHO1 block: PubChem AID 1565. inhibition, % at 13.3 µM. recombinant PHOSPHO1, absorbance phosphatase assay. 1.1% of 290,000 active. Phosphoethanolamine/phosphocholine phosphatase (Homo sapiens), Q8TCT1; in the data active = inhibition above about 60%
Target sequence (Q8TCT1 whole entry, looked up): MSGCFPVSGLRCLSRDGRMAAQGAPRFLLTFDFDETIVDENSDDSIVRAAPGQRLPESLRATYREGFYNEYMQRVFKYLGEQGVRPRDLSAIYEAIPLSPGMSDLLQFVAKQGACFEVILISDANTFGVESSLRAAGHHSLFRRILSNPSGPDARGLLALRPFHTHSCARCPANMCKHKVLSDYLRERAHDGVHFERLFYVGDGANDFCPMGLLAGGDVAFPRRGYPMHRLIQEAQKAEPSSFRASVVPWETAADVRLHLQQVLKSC
VIM-2 inhibitor: VIM-2 metallo-beta-lactamase inhibitors, primary screen, biochemical, epi-absorbance readout, Pseudomonas aeruginosa enzyme; purified VIM-2, nitrocefin hydrolysis, epi-absorbance fluorescence; inhibition, % at 5.6 µM; 0.89% of 290,000 active; AID 1527, 2009;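 active = inhibition above the mean of all tested compounds plus 3 SD, cutoff set per screening run, cut at about 7.5% in these data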;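 also: red hydrolysis product quenches plate fluorescence so inhibitors raise well fluorescence; 0% = enzyme with DMSO and 100% = DMSO without enzyme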
IMP-1 inh: IMP-1 metallo-beta-lactamase inhibitors, primary screen, biochemical, epi-absorbance readout, Pseudomonas aeruginosa enzyme; metallo-beta-lactamase IMP-1 (Pseudomonas aeruginosa); purified IMP-1, nitrocefin hydrolysis, epi-absorbance fluorescence; inhibition, % at 5.6 µM; 0.45% of 290,000 active; AID 1556, 2009;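 active = inhibition above the mean plus 3 SD of all compounds in the same screening run, cut at about 4.5% in these data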;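 also: 0% = IMP-1 with DMSO and 100% = DMSO wells lacking enzyme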
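system = purified recombinant IMP-1 beta-lactamase | amount = 0.2 nM IMP-1, as dispensed | medium = HEPES buffer pH 7.1 with ZnSO4 and Brij 35 | times = 25 °C, 15 min preincubation, 25 min reaction | detection = plate fluorescence quenching by hydrolysis product, ex 480/em 530 nm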
The depositor's hits bear a star; · = not tested or not shown.

SMILES	core dimer inh	HCV NS3 hel inh	UBC9 SUMO inh	PHOSPHO1 block	VIM-2 inhibitor	IMP-1 inh
O=C(Nc1ccc(NC(=S)NC(=O)c2ccco2)cc1)c1ccccc1	9	-2	6	12	-2	0
CCCCc1ncc(CN2CCC(n3nccc3NC(=O)c3ccccc3OC)CC2)[nH]1	2	-26	2	38	-3	-3
COc1ccc(N2C(=S)NC3N2C(=S)NC3(C)c2ccccc2)cc1 (stereo unspecified)	-11	-5	12	61*	-3	-4
Cc1c(N2C(=O)c3ccc4c5c(ccc(c35)C2=O)CC4)c(=O)n(-c2ccccc2)n1C	82*	15	56*	78*	3	-3
COc1ccc(NCc2cc(=O)oc3cc(NC(C)=O)ccc23)cc1	-23	16	12	3	-2	-5
O=S(=O)(c1ccccc1)c1nc(-c2ccco2)oc1NCc1cccnc1	3	-2	26	68*	-2	-3
CCOC(=O)c1c(C)oc2c1c(C(c1cccnc1)N1CCOCC1)c(O)c1ccccc12 (stereo unspecified)	-2	-10	16	79*	2	0
Cc1ccc(C2CC(c3cccs3)=NN2C(=O)CSc2nc(=O)n3ccc(C)cc3n2)cc1 (stereo unspecified)	61*	·	·	·	·	·
c1ccc(Cc2nnc3sc(-c4ccncc4)nn23)cc1	-3	4	6	80*	-3	-2
C=CCn1c(-c2cc(OC)cc(OC)c2)n[nH]c1=S	-5	-6	12	97*	3	-4
Cc1cccc(N(Cc2ccccc2)C(=O)c2cc(S(=O)(=O)N3CCOCC3)ccc2Cl)c1	-4	·	·	·	·	·
COc1ccc(CN(C)C(=O)c2cc(S(=O)(=O)Nc3ccccc3F)ccc2C)c(OC)c1	-4	9	-26	16	1	4.8*
CCOC(=O)C1=C(COC(=O)/C=C/c2cccc([N+](=O)[O-])c2)NC(=O)NC1C (stereo unspecified)	-10	·	·	·	·	·
COc1ccc(NC(=S)N(C(C)C)C2CCN(C(C)C)CC2)cc1Cl	6	-8	0	30	-1	-1
CCc1n(CC(O)COCC2CC=CCC2)c2ccccc2[n+]1C (stereo unspecified)	-4	1	14	13	-2	-1
CCCOc1ccc(/C=C2/C(=O)ON=C2C)cc1OCC	10	16	9	42	2	-2
CC(C)(C)c1nnc2sc(SC/C(O)=C(\C#N)c3nc4ccccc4[nH]3)nn2c1=O	60*	1	11	71*	-3	-6
CC[C@H](C)/C=C(C)/C=C/C(=O)Cc1cc(O)c(C)c(O)c1C=O	67*	·	-6	22	·	·
COc1ccc(NC(=O)NNS(=O)(=O)c2ccc(OC)c(OC)c2)c(OC)c1	0	0	12	41	1	-2
O=C(CCc1ccccc1)NNC(=S)NC(=O)c1ccc(Cl)cc1	0	-8	-4	95*	-3	-4
O=C(COC(=O)C1CCCCC1C(=O)N1CCc2ccccc21)NCc1ccco1 (stereo unspecified)	83*	18	8	-4	1	0
COC(=O)c1cc(OC)c(OC)cc1NC(=O)c1ccc(C)o1	0	4	2	7	9.2*	-3
Cn1c(SCC(=O)Nc2sccc2C#N)nnc1-c1ccccc1	49*	8	16	33	-2	-4
N=C1/C(=C\c2coc3ccccc3c2=O)C(=O)N=C2SC(c3ccncc3)=NN12	16	7	26	5	3	3
Cn1cc(C(=O)C(F)(F)F)c2ccccc21	-2	-4	8	16	2	5.8*
SMILES	core dimer inh	HCV NS3 hel inh	UBC9 SUMO inh	PHOSPHO1 block	VIM-2 inhibitor	IMP-1 inh
O=C1NCCSC1c1ccccc1 (stereo unspecified)	3	·	·	·	·	·
Cc1ccc(COc2ccsc2C(=O)O)cc1	·	23	0	61*	3	-4
COc1ccccc1NC(=O)Nc1nc(CC(=O)N2CCN(c3ccccc3F)CC2)cs1	7	·	·	·	·	·
Cc1cc(C)c2[nH]c(=O)c(CN(Cc3cccnc3)C(=S)NCCCN(C)C)cc2c1	4	-13	0	30	9.3*	-2
O=c1[nH]c2ccc(Cl)cc2c(-c2ccccc2)c1N1CCOCC1	-2	1	-3	70*	-4	-4
CCOC(=O)C1CC(c2ccc(Cl)cc2)=NNC1=O (stereo unspecified)	-1	-2	-4	61*	-2	-3
O=C(Nc1ccc(S(=O)(=O)Nc2nccs2)cc1)c1c(F)c(F)c(F)c(F)c1F	-12	16	-6	·	-3	-3
O=C(CC1C(=O)NCCN1C1CCCC1)NCc1cccc(OC(F)(F)F)c1 (stereo unspecified)	4	-1	-5	36	-1	-3
Cc1ccc2nc3c(cc(C(=O)NCCc4ccccc4)c(=N)n3CCCN3CCOCC3)c(=O)n2c1	-8	-19	23	27	9.6*	-3
N#Cc1c2c(c(=S)n(-c3ccccc3)c1N)CCCC2	7	9	14	61*	2	1
Cc1c(OC(C)C(=O)NCC(O)c2ccccc2)ccc2c3c(c(=O)oc12)CCCC3 (stereo unspecified)	1	0	8	-67	11*	2
O=C(/C=C\c1ccc2c(c1)OCO2)Nc1c2c(nn1-c1ccc(Cl)cc1)CSC2	47*	0	3	-11	-3	-2
O=C(Cn1nnc2ccccc2c1=O)NCC1CCC(C(=O)O)CC1 (stereo unspecified)	-2	-8	9	22	0	0
O=C(NCC1CCCO1)C1c2ccccc2Oc2ccccc21 (stereo unspecified)	-2	1	17	29	-2	-1
O=S(=O)(Nc1nc2ccccc2s1)c1ccc(Cl)nc1	2	32	1	21	3	1
CCN(CC)CCN(C)C(=O)CCc1nnc(-c2ccc(C)s2)o1	-5	-1	-8	60*	0	-1
CC(C)=NOc1nc(N(C)C)nc(N2CCOCC2)n1	-1	12	20	20	-3	-3
O=S(=O)(Nc1ccon1)c1ccc(F)c(F)c1	-9	4	19	56	-2	-4
O=C1c2ccc([N+](=O)[O-])cc2C(=O)N1Cc1cccnc1	0	1	0	4	-2	-4
